≈ marks a conversion by molar mass, not a printed value.
How the values were obtained:
Format in all cases: functional
Streptococcus pneumoniae [1] = experiment: Antibacterial activity against ciprofloxacin-resistant Streptococcus pneumoniae OC6578 clinical isolate by broth microdilution method
Streptococcus pneumoniae [2] = experiment: Antibacterial activity against ciprofloxacin-resistant Streptococcus pneumoniae OC6608 clinical isolate by broth microdilution method
Staphylococcus aureus [3] = experiment: Antibacterial activity against ciprofloxacin-susceptible Staphylococcus aureus OC4172 by broth microdilution method
Outline: (§1)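 MIC by broth microdilution following CLSI M07-A9 guidelines for aerobically growing bacteria. Where a compound was tested more than once, across several test dates or batches, the modal MIC is reported.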

Streptococcus pneumoniae [4] = experiment: Antibacterial activity against ciprofloxacin-resistant Streptococcus pneumoniae OC5465 clinical isolate by broth microdilution method
Streptococcus pneumoniae [5] = experiment: Antibacterial activity against ciprofloxacin-susceptible Streptococcus pneumoniae ATCC49619 by broth microdilution method; outline: as §1
Escherichia coli = experiment: Antibacterial activity against Escherichia coli ATCC 25922 by broth microdilution method; outline: as §1
Staphylococcus aureus [6] = experiment: Antibacterial activity against methicillin-resistant Staphylococcus aureus OC2805 by broth microdilution method
Outline: (§2)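 Broth microdilution MIC per CLSI M07-A9 guidelines for aerobically growing bacteria. Where a compound was tested several times (multiple test dates and batches), the modal MIC is reported.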

[7] = tested on: Staphylococcus epidermidis; experiment: Antibacterial activity against methicillin-resistant Staphylococcus epidermidis OC5340 by broth microdilution method; outline: as §2

SMILES	MIC (Streptococcus pneumoniae [1]) [µg/mL]	MIC (Streptococcus pneumoniae [2]) [µg/mL]	MIC (Staphylococcus aureus [3]) [µg/mL]	MIC (Streptococcus pneumoniae [4]) [µg/mL]	MIC (Streptococcus pneumoniae [5]) [µg/mL]	MIC (Escherichia coli) [µg/mL]	MIC (Staphylococcus aureus [6]) [µg/mL]	MIC [7] [µg/mL]
NCC(F)=C1CCN(c2nc3c(cc2F)c(=O)c(C(=O)O)cn3C2CC2)CC1	0.5 (≈ 1.28 µM)	2 (≈ 5.12 µM)	0.03 (≈ 0.0768 µM)	1 (≈ 2.56 µM)	0.12 (≈ 0.307 µM)			
COc1c(N2CCC(=C(Cl)CNC(C)C)CC2)c(F)cc2c(=O)c(C(=O)O)cn(C3CC3)c12	4 (≈ 8.37 µM)		0.12 (≈ 0.251 µM)	2 (≈ 4.18 µM)	0.5 (≈ 1.05 µM)			
CC1COc2c(N3CCC(=C(F)CN)CC3)c(F)cc3c(=O)c(C(=O)O)cn1c23 (racemic)	8 (≈ 19.7 µM)	2 (≈ 4.93 µM)	0.25 (≈ 0.617 µM)	8 (≈ 19.7 µM)	0.5 (≈ 1.23 µM)			
NCC(Cl)=C1CCN(c2c(F)cc3c(=O)c(C(=O)O)cn(C4CC4)c3c2OC(F)F)CC1	1 (≈ 2.12 µM)	0.5 (≈ 1.06 µM)	0.06 (≈ 0.127 µM)	0.12 (≈ 0.254 µM)	0.12 (≈ 0.254 µM)	0.5 (≈ 1.06 µM)	1 (≈ 2.12 µM)	0.5 (≈ 1.06 µM)
CNCC(Cl)=C1CCN(c2c(F)cc3c(=O)c(C(=O)O)cn(C4CC4)c3c2OC)CC1	0.5 (≈ 1.11 µM)	0.25 (≈ 0.556 µM)	≤ 0.015	0.25 (≈ 0.556 µM)	0.06 (≈ 0.133 µM)	0.5 (≈ 1.11 µM)	0.5 (≈ 1.11 µM)	0.5 (≈ 1.11 µM)
COc1c(N2CCC(=C(F)CN)CC2)c(F)cc2c(=O)c(C(=O)O)cn(C3CC3)c12	1 (≈ 2.38 µM)	0.5 (≈ 1.19 µM)	0.03 (≈ 0.0715 µM)	0.5 (≈ 1.19 µM)	0.12 (≈ 0.286 µM)			
CC(CN)=C1CCN(c2nc3c(cc2F)c(=O)c(C(=O)O)cn3C2CC2)CC1	1 (≈ 2.59 µM)	0.25 (≈ 0.647 µM)	0.06 (≈ 0.155 µM)	1 (≈ 2.59 µM)	0.12 (≈ 0.311 µM)			
COc1c(N2CCC(=C(Cl)CN(C)C)CC2)c(F)cc2c(=O)c(C(=O)O)cn(C3CC3)c12	8 (≈ 17.2 µM)	8 (≈ 17.2 µM)	0.25 (≈ 0.539 µM)	2 (≈ 4.31 µM)	0.5 (≈ 1.08 µM)			
COc1c(N2CCC(=C(Cl)CN)CC2)c(F)cc2c(=O)c(C(=O)O)cn(C3CC3)c12	0.25 (≈ 0.574 µM)	0.25 (≈ 0.574 µM)	≤ 0.015	0.25 (≈ 0.574 µM)	0.06 (≈ 0.138 µM)	0.25 (≈ 0.574 µM)	0.25 (≈ 0.574 µM)	0.25 (≈ 0.574 µM)
COc1c(N2CCC(=C(C)CN)CC2)c(F)cc2c(=O)c(C(=O)O)cn(C3CC3)c12	0.25 (≈ 0.602 µM)		0.03 (≈ 0.0722 µM)	0.25 (≈ 0.602 µM)	0.12 (≈ 0.289 µM)			
NCC(Cl)=C1CCN(c2nc3c(cc2F)c(=O)c(C(=O)O)cn3C2CC2)CC1	0.25 (≈ 0.614 µM)	1 (≈ 2.46 µM)	0.06 (≈ 0.147 µM)	1 (≈ 2.46 µM)	0.12 (≈ 0.295 µM)			
NCC=C1CCN(c2nc3c(cc2F)c(=O)c(C(=O)O)cn3C2CC2)CC1	8 (≈ 21.5 µM)	8 (≈ 21.5 µM)	0.12 (≈ 0.322 µM)		0.5 (≈ 1.34 µM)			
CCNCC(Cl)=C1CCN(c2c(F)cc3c(=O)c(C(=O)O)cn(C4CC4)c3c2OC)CC1	1 (≈ 2.16 µM)	1 (≈ 2.16 µM)	0.12 (≈ 0.259 µM)	1 (≈ 2.16 µM)	0.25 (≈ 0.539 µM)			
CC(CN)=C1CCN(c2c(F)cc3c(=O)c(C(=O)O)cn4c3c2OCC4C)CC1 (racemic)	> 16	4 (≈ 9.96 µM)	0.5 (≈ 1.25 µM)	> 16	1 (≈ 2.49 µM)			
NCC(Cl)=C1CCN(c2cc3c(cc2F)c(=O)c(C(=O)O)cn3C2CC2)CC1	0.5 (≈ 1.23 µM)		0.03 (≈ 0.0739 µM)	1 (≈ 2.46 µM)	0.12 (≈ 0.296 µM)			
CC(CN)=C1CCN(c2cc3c(cc2F)c(=O)c(C(=O)O)cn3C2CC2)CC1	2 (≈ 5.19 µM)	8 (≈ 20.8 µM)	0.12 (≈ 0.311 µM)	8 (≈ 20.8 µM)	1 (≈ 2.59 µM)			
NCC(F)=C1CCN(c2cc3c(cc2F)c(=O)c(C(=O)O)cn3C2CC2)CC1	1 (≈ 2.57 µM)		0.03 (≈ 0.077 µM)		0.06 (≈ 0.154 µM)			
O=C(O)c1cn(C2CC2)c2cc(N3CCNCC3)c(F)cc2c1=O [CIPROFLOXACIN]			0.12 (≈ 0.362 µM)		1 (≈ 3.02 µM)			8 (≈ 24.1 µM)
NCC(F)=C1CCN(c2c(F)cc3c(=O)c(C(=O)O)cn(C4CC4)c3c2OC(F)F)CC1	2 (≈ 4.39 µM)	0.25 (≈ 0.549 µM)	0.06 (≈ 0.132 µM)	0.25 (≈ 0.549 µM)	0.25 (≈ 0.549 µM)			
C[C@H]1COc2c(N3CCC(=C(Cl)CN)CC3)c(F)cc3c(=O)c(C(=O)O)cn1c23	0.25 (≈ 0.593 µM)	0.25 (≈ 0.593 µM)	≤ 0.015	0.5 (≈ 1.19 µM)	0.03 (≈ 0.0711 µM)			
